The values below come from ChEMBL document CHEMBL4706624, “Synthesis and evaluation of new quinazoline-benzimidazole hybrids as potent anti-microbial agents against multidrug resistant Staphylococcus aureus and Mycobacterium tuberculosis” (Eur J Med Chem, 2021).

Data set [1] deals with Escherichia coli. The data set is described as follows: Antibacterial activity against Escherichia coli ATCC 25922 measured after 16 to 18 hrs. In kind it is functional. Particulars: time 16-18 hrs. Put shortly: (§1)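 Broth microdilution MIC. Strains grown on MHA; a single colony was grown overnight in CA-MHB at 37 °C with shaking for 18–24 h. Cultures were diluted by OD600 to ~10⁶ cfu/mL and exposed to compound at […]. Plates were incubated at 37 °C for 16-18 h. MIC = lowest concentration with no visible growth. Levofloxacin was the reference. Three independent runs, each in duplicate.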

For data set [2], the system named is Staphylococcus aureus. The data set is described as follows: Antibacterial activity against Staphylococcus aureus ATCC 29213 measured after 16 to 18 hrs. In kind it is functional. The note with it: time 16-18 hrs. A digest of the protocol:
as §1

For data set [3], the system named is Klebsiella pneumoniae. The data set is described as follows: Antibacterial activity against Klebsiella pneumoniae BAA-1705 measured after 16 to 18 hrs. In kind it is functional. The note with it: ATCC BAA-1705, time 16-18 hrs. A digest of the protocol: as §1
For data set [4], the system named is Acinetobacter baumannii. The data set is described as follows: Antibacterial activity against Acinetobacter baumannii BAA1605 measured after 16 to 18 hrs. In kind it is functional. Particulars: time 16-18 hrs. A digest of the protocol: as §1
Data set [5] concerns Pseudomonas aeruginosa. The data set is described as follows: Antibacterial activity against Pseudomonas aeruginosa ATCC 27853 measured after 16 to 18 hrs. In kind it is functional. The note with it: time 16-18 hrs. Put shortly: as §1
The nature of data set [6]: Cytotoxicity against African green monkey Vero cells assessed as reduction in cell viability measured after 72 hrs by MTT assay. In kind it is cell-based. Particulars: chlorocebus sabaeus. Put shortly:
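Vero cells (ATCC CCL-81), ~10³ cells/well, held 24 h at 37 °C in 5% CO₂. Compound at 100–5 mg/L for 72 h. MTT was added for 4 h, formazan dissolved in DMSO, OD read at 540 nm. CC50 = concentration giving 50% viability reduction. Doxorubicin was the positive control. Triplicate.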

Data set [7] in a line: Selectivity index, ratio of CC50 for cytotoxicity against African green monkey Vero cells to MIC for antibacterial activity against Staphylococcus aureus ATCC 29213. In kind it is toxicity, cell-based. The note with it: read-out: Selectivity Index. A digest of the protocol:
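SI = Vero CC50 (MTT, 72 h) divided by MIC against S. aureus ATCC 29213 (CA-MHB broth microdilution, 16-18 h, 37 °C).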

Data set [8] deals with Staphylococcus aureus. The data set is described as follows: Antibacterial activity against methicillin-sensitive Staphylococcus aureus ATCC 29213 measured after 16 to 18 hrs. In kind it is functional. The note with it: time 16-18 hrs. A digest of the protocol: as §1
The subject of data set [9] is Staphylococcus aureus. The data set is described as follows: Antibacterial activity against methicillin-resistant Staphylococcus aureus NR100 measured after 16 to 18 hrs. In kind it is functional. Particulars: time 16-18 hrs. Put shortly:
as §1

Data set [10] deals with Staphylococcus aureus. The data set is described as follows: Antibacterial activity against methicillin-resistant Staphylococcus aureus NR119 measured after 16 to 18 hrs. In kind it is functional. The note with it: time 16-18 hrs. Put shortly: as §1
The test system of data set [11] is Staphylococcus aureus. The data set is described as follows: Antibacterial activity against methicillin-resistant Staphylococcus aureus NR10129 measured after 16 to 18 hrs. In kind it is functional. The note with it: time 16-18 hrs. Put shortly: as §1
Data set [12] deals with Staphylococcus aureus. The data set is described as follows: Antibacterial activity against methicillin-resistant Staphylococcus aureus NR10198 measured after 16 to 18 hrs. In kind it is functional. Particulars: time 16-18 hrs. Put shortly: as §1
Data set [13] deals with Staphylococcus aureus. The data set is described as follows: Antibacterial activity against methicillin-resistant Staphylococcus aureus NR10192 measured after 16 to 18 hrs. In kind it is functional. The note with it: time 16-18 hrs. A digest of the protocol: as §1
The test system of data set [14] is Staphylococcus aureus. The data set is described as follows: Antibacterial activity against methicillin-resistant Staphylococcus aureus NR10186 measured after 16 to 18 hrs. In kind it is functional. Particulars: time 16-18 hrs. Put shortly: as §1
Data set [15] relates to Staphylococcus aureus. The data set is described as follows: Antibacterial activity against methicillin-resistant Staphylococcus aureus NR10193 measured after 16 to 18 hrs. In kind it is functional. Particulars: time 16-18 hrs. Put shortly: as §1
Data set [16] concerns Staphylococcus aureus. The data set is described as follows: Antibacterial activity against methicillin-resistant Staphylococcus aureus NR10194 measured after 16 to 18 hrs. In kind it is functional. Particulars: time 16-18 hrs. A digest of the protocol: as §1
In data set [17] the test system is Staphylococcus aureus. The data set is described as follows: Antibacterial activity against methicillin-resistant Staphylococcus aureus NR10191 measured after 16 to 18 hrs. In kind it is functional. Particulars: time 16-18 hrs. Put shortly:
as §1

Data set [18] relates to Staphylococcus aureus. The data set is described as follows: Antibacterial activity against vancomycin-resistant Staphylococcus aureus VRS1 measured after 16 to 18 hrs. Particulars: time 16-18 hrs. In kind it is functional. A digest of the protocol:
as §1

Data set [19] has as its system Staphylococcus aureus. The data set is described as follows: Antibacterial activity against vancomycin-resistant Staphylococcus aureus VRS4 measured after 16 to 18 hrs. The note with it: time 16-18 hrs. In kind it is functional. Put shortly: as §1
The subject of data set [20] is Staphylococcus aureus. The data set is described as follows: Antibacterial activity against vancomycin-resistant Staphylococcus aureus VRS12 measured after 16 to 18 hrs. In kind it is functional. The note with it: time 16-18 hrs. A digest of the protocol:
as §1

Data set [21] relates to Mycobacterium tuberculosis. The data set is described as follows: Antitubercular activity against Mycobacterium tuberculosis H37Rv ATCC 27294 measured after 7 days by broth microdilution method. In kind it is functional. The note with it: H37Rv ATCC 27294, 168 h, time 7 day. A digest of the protocol: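 H37Rv in Middlebrook 7H9 with 10% ADC, 0.2% glycerol, 0.05% Tween-80. Inoculum ~10⁶ cfu/mL set by OD600. Twofold serial dilutions, 0.0064–0.00005 g/100 mL. Incubated at 37 °C for 7 days, then Presto blue resazurin read-out. MIC = lowest concentration inhibiting visible growth. Triplicate runs, each in duplicate.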

For data set [22], the system named is Mycobacteroides abscessus. The data set is described as follows: Antimycobacterial activity against Mycobacterium abscessus ATCC 19977 by broth microdilution method. In kind it is functional. A digest of the protocol: (§2)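 Broth microdilution MIC in Middlebrook 7H9 with 10% ADC-Tween-80 (BSA, dextrose, 0.2% glycerol, 0.05% Tween-80). Inoculum ~10⁶ cfu/mL set by OD600. Compounds were twofold serially diluted, 0.0064–0.00005 g/100 mL (DMSO stocks). Presto blue resazurin dye was used as read-out. MIC = lowest concentration inhibiting visible growth. Triplicate runs, each in duplicate.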
In general terms: Dilution methods test growth across graded concentrations, often in twofold steps.

Data set [23] concerns Mycolicibacterium fortuitum. The data set is described as follows: Antimycobacterial activity against Mycobacterium fortuitum ATCC 6841 by broth microdilution method. In kind it is functional. Put shortly: as §2
Data set [24] concerns Mycobacteroides chelonae. The data set is described as follows: Antimycobacterial activity against Mycobacterium chelonae ATCC 35752 by broth microdilution method. In kind it is functional. A digest of the protocol: as §2

SMILES strings stand for the structures. Values after ≈ are worked out from the molar mass of the structure shown. Bounds are passed on as bounds.

Turning to `Fc1ccc2[nH]c(-c3ccc(Nc4nc(-c5ccc(Cl)cc5)nc5ccccc45)cc3)nc2c1`, the MIC in data set [1] was > 64 µg/mL; in data set [2] it was 4 µg/mL (≈ 8.59 µM); in data set [3], > 64 µg/mL; in [4], > 64 µg/mL; in data set [5], > 64 µg/mL; in [8] it was 4 µg/mL (≈ 8.59 µM). In addition, the minimum inhibitory concentration (MIC) in [9] turned out to be 4 µg/mL (≈ 8.59 µM); in [10] it was 4 µg/mL (≈ 8.59 µM); in [11], 4 µg/mL (≈ 8.59 µM); in data set [12] it was 8 µg/mL (≈ 17.2 µM); in data set [13] it was 2 µg/mL (≈ 4.29 µM); in [14], 4 µg/mL (≈ 8.59 µM). For the same molecule, the MIC in data set [15] was determined as 8 µg/mL (≈ 17.2 µM); in [16], 4 µg/mL (≈ 8.59 µM); in data set [17], 8 µg/mL (≈ 17.2 µM); in [18], 4 µg/mL (≈ 8.59 µM); in data set [19], 2 µg/mL (≈ 4.29 µM); in data set [20], 4 µg/mL (≈ 8.59 µM). Moreover, in data set [6], the CC50 at 72 h was determined as 50 µg/mL (≈ 107 µM). Moreover, the selectivity ratio in data set [7] stood at 12.5.

As for `Clc1ccc2[nH]c(-c3ccc(Nc4nc(-c5ccccc5)nc5ccccc45)cc3)nc2c1`, the MIC was > 64 µg/mL in data set [1]; 8 µg/mL (≈ 17.9 µM) in data set [2]; > 64 µg/mL in [3]; > 64 µg/mL in data set [4]; > 64 µg/mL in data set [5]; 32 µg/mL (≈ 71.4 µM) in data set [21]. In addition, the minimum inhibitory concentration (MIC) in data set [22] was > 64 µg/mL; in data set [23], 32 µg/mL (≈ 71.4 µM); in data set [24], 32 µg/mL (≈ 71.4 µM); in [8], 8 µg/mL (≈ 17.9 µM); in [9] it was 8 µg/mL (≈ 17.9 µM); in [10], 8 µg/mL (≈ 17.9 µM). In addition, the minimal inhibitory concentration (MIC) was found to be 8 µg/mL (≈ 17.9 µM) in data set [11]; 4 µg/mL (≈ 8.93 µM) in data set [12]; 8 µg/mL (≈ 17.9 µM) in [13]; 8 µg/mL (≈ 17.9 µM) in data set [14]; 16 µg/mL (≈ 35.7 µM) in data set [15]; 8 µg/mL (≈ 17.9 µM) in data set [16]. For the same molecule, the MIC was 16 µg/mL (≈ 35.7 µM) in [17], 4 µg/mL (≈ 8.93 µM) in data set [18], 8 µg/mL (≈ 17.9 µM) in data set [19] and 8 µg/mL (≈ 17.9 µM) in [20]. For the same molecule, the CC50 at 72 h in [6] came to 100 µg/mL (≈ 223 µM). Further, the selectivity ratio in data set [7] was 12.5.

As for `c1ccc(-c2nc(Nc3ccc(-c4nc5ccccc5[nH]4)cc3)c3ccccc3n2)cc1`, the MIC in data set [1] is > 64 µg/mL; in data set [2], 8 µg/mL (≈ 19.3 µM); in data set [3] it was > 64 µg/mL; in data set [4] it was > 64 µg/mL; in data set [5], > 64 µg/mL; in data set [21] it was > 64 µg/mL. The minimal inhibitory concentration (MIC) in data set [22] was > 64 µg/mL; in data set [23], > 64 µg/mL; in data set [24] it was > 64 µg/mL; in [8] it was 8 µg/mL (≈ 19.3 µM); in [9] it was 32 µg/mL (≈ 77.4 µM); in data set [10], 8 µg/mL (≈ 19.3 µM). For the same molecule, the MIC in data set [11] was found to be 16 µg/mL (≈ 38.7 µM); in [12], 4 µg/mL (≈ 9.67 µM); in [13], 32 µg/mL (≈ 77.4 µM); in data set [14], 8 µg/mL (≈ 19.3 µM); in data set [15], 16 µg/mL (≈ 38.7 µM); in [16], 8 µg/mL (≈ 19.3 µM). In addition, the MIC in data set [17] is 16 µg/mL (≈ 38.7 µM); in [18] it was 8 µg/mL (≈ 19.3 µM); in data set [19], 8 µg/mL (≈ 19.3 µM); in [20], 16 µg/mL (≈ 38.7 µM). The 50% cytotoxic concentration (CC50) at 72 h in data set [6] worked out at 80 µg/mL (≈ 193 µM). Further, in [7], the selectivity ratio was 10.

As a reminder, the MIC is the lowest concentration found to suppress growth. One may read the CC50 as the concentration that lowers cell viability or growth by half.
